Reference: ChEMBL document CHEMBL4619791, “3-Difluoroalkyl Quaternary Oxindoles Inhibit Macrophage Pyroptosis by Blocking Inflammasome Recruitment of Caspase-1” (ACS Med Chem Lett, 2020)
Activity calls are given as the source filed them. The rule behind the calls is not given here.

Legend:
[1] = tested on: BMDM; assay: Inhibition of pyroptosis cell death in LPS-primed C57BL/6 mouse primary BMDM assessed as reduction in nigericin-induced IL-1beta secretion; assay type: functional, cell-based
Outline: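 Primary murine macrophages primed with LPS and stimulated with nigericin across a dose range. IL-1β release, LDH release and Alamar blue measured. Means ± SE, ≥3 experimental replicates.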

[2] = target: T1, Gastrin/cholecystokinin type B receptor (Mus musculus) (UniProt P56481); assay: Antagonist activity at CCKB receptor in immortalized mouse […] cells assessed as inhibition of nigericin-induced pyroptosis at 5 uM; assay type: cell-based; details: J774.A1
T1 sequence (whole entry): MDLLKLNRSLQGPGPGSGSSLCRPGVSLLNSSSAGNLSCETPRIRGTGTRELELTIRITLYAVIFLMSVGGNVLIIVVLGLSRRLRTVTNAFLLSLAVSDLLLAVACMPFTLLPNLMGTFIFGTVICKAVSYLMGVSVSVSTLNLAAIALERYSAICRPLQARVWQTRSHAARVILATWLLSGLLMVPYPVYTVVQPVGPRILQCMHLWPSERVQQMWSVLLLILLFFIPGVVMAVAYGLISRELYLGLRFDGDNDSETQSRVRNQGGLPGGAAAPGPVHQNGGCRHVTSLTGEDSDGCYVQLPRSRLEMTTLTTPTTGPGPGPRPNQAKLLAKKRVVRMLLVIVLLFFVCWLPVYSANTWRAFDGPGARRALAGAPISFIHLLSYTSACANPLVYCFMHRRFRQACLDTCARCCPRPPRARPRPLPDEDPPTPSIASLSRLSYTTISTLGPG
Outline: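 CCKB antagonists netazepide and proglumide were given to immortalized macrophages, with pyroptosis induced by nigericin.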

[3] = target: T2, Caspase-1 (Mus musculus) (UniProt P29452); assay: Inhibition of caspase-1 activity in LPS-primed immortalized mouse […] cells assessed as reduction in nigericin-induced caspase-1 cleavage at 5 uM by Western blot analysis; assay type: cell-based; details: J774.A1
T2 sequence (whole entry): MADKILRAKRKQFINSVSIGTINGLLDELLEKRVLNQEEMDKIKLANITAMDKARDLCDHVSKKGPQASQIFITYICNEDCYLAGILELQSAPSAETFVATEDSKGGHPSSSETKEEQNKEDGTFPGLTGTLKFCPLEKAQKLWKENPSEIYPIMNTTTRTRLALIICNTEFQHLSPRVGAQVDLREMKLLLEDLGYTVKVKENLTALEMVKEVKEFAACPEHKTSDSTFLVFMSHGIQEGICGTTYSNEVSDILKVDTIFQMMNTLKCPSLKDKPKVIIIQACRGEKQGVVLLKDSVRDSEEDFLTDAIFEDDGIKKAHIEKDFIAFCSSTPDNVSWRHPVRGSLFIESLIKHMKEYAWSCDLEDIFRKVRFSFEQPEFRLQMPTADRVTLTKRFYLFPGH
Outline: (§1)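 Western blot of full-length and cleaved caspase-1 and caspase-8 in J774A.1 cells after nigericin, with tubulin as loading control. Bands quantified as bar graphs.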

[4] = target: T3, Caspase-8 (Mus musculus) (UniProt O89110); assay: Inhibition of caspase-8 activity in LPS-primed immortalized mouse […] cells assessed as reduction in nigericin-induced caspase-8 cleavage at 5 uM by Western blot analysis; assay type: cell-based; details: J774.A1; outline: as §1
T3 sequence (whole entry): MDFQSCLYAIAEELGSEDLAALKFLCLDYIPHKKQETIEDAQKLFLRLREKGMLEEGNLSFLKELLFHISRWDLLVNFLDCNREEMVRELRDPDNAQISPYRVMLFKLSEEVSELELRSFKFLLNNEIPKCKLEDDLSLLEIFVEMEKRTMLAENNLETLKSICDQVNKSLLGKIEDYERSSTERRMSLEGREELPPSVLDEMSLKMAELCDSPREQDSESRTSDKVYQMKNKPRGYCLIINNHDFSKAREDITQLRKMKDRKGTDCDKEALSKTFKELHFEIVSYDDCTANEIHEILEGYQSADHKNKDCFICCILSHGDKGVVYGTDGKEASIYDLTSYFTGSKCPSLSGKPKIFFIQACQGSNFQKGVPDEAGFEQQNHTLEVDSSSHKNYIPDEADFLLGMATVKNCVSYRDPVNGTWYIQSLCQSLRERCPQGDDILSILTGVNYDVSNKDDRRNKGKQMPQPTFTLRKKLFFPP

[5] = target: T4, Caspase-1 (Homo sapiens) (UniProt P29466); assay: Inhibition of ASC-mediated caspase-1 cleavage in human THP1 cells transfected with GFP-tagged ASC at 5 uM FACS analysis; assay type: cell-based; details: THP-1
T4 sequence (whole entry): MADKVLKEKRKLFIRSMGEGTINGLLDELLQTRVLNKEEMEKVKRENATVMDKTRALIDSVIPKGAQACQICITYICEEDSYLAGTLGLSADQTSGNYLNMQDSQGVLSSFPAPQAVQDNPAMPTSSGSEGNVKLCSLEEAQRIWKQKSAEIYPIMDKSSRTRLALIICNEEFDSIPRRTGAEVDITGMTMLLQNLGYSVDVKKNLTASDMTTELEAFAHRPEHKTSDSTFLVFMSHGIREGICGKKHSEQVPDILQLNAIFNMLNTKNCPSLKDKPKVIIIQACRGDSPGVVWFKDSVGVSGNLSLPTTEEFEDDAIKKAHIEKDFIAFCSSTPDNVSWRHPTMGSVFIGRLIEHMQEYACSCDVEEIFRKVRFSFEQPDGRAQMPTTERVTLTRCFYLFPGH

## CCOC(CN1C(=O)C(NC(=O)Nc2ccc(C)cc2)(C(F)(F)C(=O)Nc2ccc(C)cc2)c2ccccc21)OCC (stereo not given)
[1]
  inhibition: Dose-dependent effect
[2]
  Activity: inactive
[3]
  inhibition: Active
[4]
  inhibition: inactive
[5]
  inhibition: Active
